According to ChEMBL document CHEMBL1121475, “Inhibitors of indoleethylamine N-methyltransferase. Derivatives of 3-methyl-2-thiazolidinimine. In vitro, in vivo, and metabolic studies” (J Med Chem, 1980):
Values joined by “and” are separate entries in the source; they are usually repeats but may differ in a detail not shown here. Equal entries are not always repeated.

Assays:
Oryctolagus cuniculus [1] = assay: 100 mg/kg of [14C]- radiolabeled compound was orally administered in rabbit3, and radioactivity content in urine was estimated at total hours; conditions: rabbit, in vivo, po
[2] = Dose that causes approximately 50% lethality in mice, when given perorally; format: ADME, organism-based; conditions: mouse, in vivo, po
How it was run: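 Mice in groups of one to three were dosed orally. Deaths were scored on day 7 after dosing, and the LD50 was obtained by graphical interpolation.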

Oryctolagus cuniculus [3] = assay: Evaluation of formation of 3-Methyl-thiazolidin-2-ylideneamine from the radiolabeled compound, orally administered, from rabbit 2,4 liver was analyzed by Gas-liquid chromatographic analysis; format: ADME, organism-based; conditions: in vivo, po
How it was run: (§1)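 Rabbit 2 was gavaged twice with [14C]-labelled parent amide, 100 mg/kg each dose (204.6 dpm/μg), 2 h apart, and killed 2 h after the second dose. Urine (0-4 h), blood, liver, lung and kidney were taken. The metabolite was measured by GLC of trimethylsilyl derivatives (3% OV-210, 95 °C, internal standard 3-ethyl-2-thiazolidinimine). Values are % of radioactivity as metabolite, mean of two determinations.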

Oryctolagus cuniculus [4] = assay: Radioactivity measurements were performed following oral administration of the 100 mg/kg in rabbit 5 after 2 hr lung; format: ADME, organism-based; set-up: dose 100 mg/kg, route oral; conditions: in vivo
How it was run: (§2)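 Male rabbits (900-1060 g) received [14C]-labelled parent amide, 100 mg/kg (251.7 dpm/μg, pH about 4.5), by gavage. At 2 or 6 h they were killed by air injection into the ear vein. Blood was drawn by cardiac puncture; brain and lung were homogenized in water (1 g = 10 mL). Radioactivity is expressed as μg equivalents of parent per g or mL.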

Oryctolagus cuniculus [5] = assay: Evaluation of formation of 3-Methyl-thiazolidin-2-ylideneamine from the radiolabeled compound, orally administered, from rabbit 2,4 kidney was analyzed by Gas-liquid chromatographic analysis; format: ADME, organism-based; conditions: in vivo, po
How it was run: as §1

Oryctolagus cuniculus [6] = assay: Evaluation of formation of 3-Methyl-thiazolidin-2-ylideneamine from the radiolabeled compound, orally administered, from rabbit 1,2 liver was analyzed by Gas-liquid chromatographic analysis; format: ADME, organism-based; conditions: in vivo, po
How it was run: (§3)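 Rabbit 1 was given [14C]-labelled parent amide, 100 mg/kg (204.6 dpm/μg), orally by gavage and killed 2 h later. Urine (0-2 h), blood, liver, lung and kidney were collected. Samples were extracted, trimethylsilylated with BSA/pyridine at 70 °C for 12-16 h, and run by GLC on 3% OV-210 at 95 °C against the internal standard 3-ethyl-2-thiazolidinimine. Output is % of radioactivity present as the metabolite, mean of two determinations.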

Oryctolagus cuniculus [7] = assay: 100 mg/kg of [14C]- radiolabeled compound was orally (gavage) injected in rabbit 1 lung, and radioactivity content in feces was estimated at; format: ADME, organism-based; conditions: in vivo, po
How it was run: (§4)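 Rabbit given 100 mg/kg [14C]-labelled drug by gavage, 204.6 dpm/μg, in water/0.1 N HCl at 6.66 mg/mL. Rabbit 1 was killed at 2 h and liver, lung, kidney and blood taken; tissue values are μg equivalents/g and tissue:plasma ratio. Rabbit 3 was kept for urine (0-24, 24-48, 48-72 h) and feces (0-48 h), expressed as % of dose.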

Oryctolagus cuniculus [8] = assay: 100 mg/kg of [14C]- radiolabeled compound was orally (gavage) injected in rabbit, and radioactivity content in feces was estimated; format: ADME, organism-based; conditions: in vivo, po
How it was run: as §4

Oryctolagus cuniculus [9] = assay: Radioactivity measurements were performed following oral administration of the 100 mg/kg in rabbit 6 after 2 hr in plasma; format: ADME, organism-based; set-up: dose 100 mg/kg, route oral; conditions: in vivo
How it was run: as §2

[10] = target: Indolethylamine N-methyltransferase (Homo sapiens) (UniProt O95050); assay: In vitro evaluation of Indoleethylamine-N-methyltransferase in human lung preparations for the ability to inhibit conversion of N-methyltryptamine (NMT) to N,N-dimethyltryptamine (DMT) at dose 2.5 ug/mL; format: tissue-based
How it was run: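 Human lung INMT was taken from the 50000g supernatant, cut with 40-60% ammonium sulfate, dialysed and purified on Sephadex G-150. The reaction contained 0.007 M N-methyltryptamine stock, S-[methyl-14C]adenosylmethionine and potassium phosphate, pH 7.9, in 0.105 mL, run 90 min at 37 °C. It was stopped with borate at pH 10. [14C]DMT was extracted into isoamyl alcohol and counted by scintillation.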

Oryctolagus cuniculus [11] = assay: Radioactivity measurements were performed following oral administration of the 100 mg/kg in rabbit 8 after 6 hr in plasma; format: ADME, organism-based; set-up: dose 100 mg/kg, route oral; conditions: in vivo
How it was run: as §2

Oryctolagus cuniculus [12] = assay: 100 mg/kg of [14C]- radiolabeled compound was orally (gavage) administered in rabbit 1, and radioactivity content in lung was estimated; conditions: in vivo, po
[13] = Dose that causes approximately 50% lethality in mice, when given intraperitoneally; Value ranges from 1000-1500; format: ADME, organism-based; conditions: mouse, in vivo, ip
[14] = test system: Indolethylamine N-methyltransferase (Oryctolagus cuniculus); assay: In vivo evaluation of specific activity against rabbit lung Indoleethylamine-N-methyltransferase at intravenous dose of 5 mg/kg
Oryctolagus cuniculus [15] = assay: 200 mg/kg of [14C]- radiolabeled compound was orally administered in rabbit2, and radioactivity content in urine was estimated at 0-4 hr; conditions: rabbit, in vivo, po
Oryctolagus cuniculus [16] = assay: Percent of 3-Methyl-thiazolidin-2-ylideneamine as administered dose was reported in rabbit 2; format: ADME, organism-based; conditions: in vivo
Oryctolagus cuniculus [17] = assay: Evaluation of formation of 3-Methyl-thiazolidin-2-ylideneamine from the radiolabeled compound, orally administered, from rabbit 2 urine was analyzed at 0-2 hr by Gas-liquid chromatographic analysis; format: ADME, organism-based; conditions: in vivo, po, in the assay text read “0-4 hr” for “0-2 hr”
How it was run: as §1

Oryctolagus cuniculus [18] = assay: Percent of 3-Methyl-thiazolidin-2-ylideneamine as administered dose was reported in rabbit 1; format: ADME, organism-based; conditions: in vivo
Oryctolagus cuniculus [19] = assay: 100 mg/kg of [14C]- radiolabeled compound was orally (gavage) injected in rabbit1plasma, and radioactivity content in feces was estimated; format: ADME, organism-based; conditions: rabbit, in vivo, po
How it was run: as §4

Oryctolagus cuniculus [20] = assay: Percent of 3-Methyl-thiazolidin-2-ylideneamine as administered dose was reported in rabbit 4 by Gas-liquid chromatographic analysis; format: ADME, organism-based; conditions: in vivo
How it was run: (§5)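 Rabbits 3 (single 100 mg/kg) and 4 (two 100 mg/kg doses 2 h apart) were gavaged with [14C]-labelled parent amide (204.6 dpm/μg). They were not killed; urine was collected 0-24 h. The metabolite was quantified by GLC of trimethylsilylated extracts against an internal-standard peak-height-ratio curve. Results are given as % of urinary radioactivity or % of administered dose, mean of two determinations.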

Oryctolagus cuniculus [21] = assay: Evaluation of formation of 3-Methyl-thiazolidin-2-ylideneamine from the radiolabeled compound, orally administered, from rabbit 4 urine was analyzed at 0-2 hr by Gas-liquid chromatographic analysis; format: ADME, organism-based; conditions: in vivo, po, in the assay text read “0-24 hr” for “0-2 hr”
How it was run: as §5

Oryctolagus cuniculus [22] = assay: Radioactivity measurements were performed following oral administration of the 100 mg/kg in rabbit 7 after 6 hr in plasma; format: ADME, organism-based; set-up: dose 100 mg/kg, route oral; conditions: in vivo
How it was run: as §2

Oryctolagus cuniculus [23] = assay: Evaluation of formation of 3-Methyl-thiazolidin-2-ylideneamine from the radiolabeled compound, orally administered, from rabbit 1,2 plasma was analyzed by Gas-liquid chromatographic analysis; format: ADME, organism-based; conditions: in vivo, po
How it was run: as §3

Oryctolagus cuniculus [24] = assay: 200 mg/kg of [14C]- radiolabeled compound was orally administered in rabbit4, and radioactivity content in urine was estimated at 24-48 h; conditions: rabbit, in vivo, po
Oryctolagus cuniculus [25] = assay: 100 mg/kg of [14C]- radiolabeled compound was orally administered in rabbit3, and radioactivity content in urine was estimated at 0-24 hr; conditions: rabbit, in vivo, po

Sequence of Indolethylamine N-methyltransferase (Homo sapiens) (O95050 whole entry): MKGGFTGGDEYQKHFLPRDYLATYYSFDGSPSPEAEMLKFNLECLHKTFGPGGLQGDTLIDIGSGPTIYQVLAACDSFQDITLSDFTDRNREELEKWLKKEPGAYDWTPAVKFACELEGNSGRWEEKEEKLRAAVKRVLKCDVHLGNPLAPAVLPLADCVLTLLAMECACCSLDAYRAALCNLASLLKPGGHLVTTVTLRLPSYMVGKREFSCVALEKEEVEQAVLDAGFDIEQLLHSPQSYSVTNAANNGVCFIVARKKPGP

Work on `CN1CCS/C1=N\C(=O)CCC(=O)/N=C1/SCCN1C` yielded an Administered dose (Oryctolagus cuniculus [1]) of 86.9%, an LD50 [2] of 1460 mg/kg and a Radioactivity (Oryctolagus cuniculus [3]) of 34.4%. It also gave a Radioactivity level (Oryctolagus cuniculus [4]) of 36.4 µg/g, a Radioactivity (Oryctolagus cuniculus [5]) of 65.3% and a Radioactivity (Oryctolagus cuniculus [6]) of 37.9%. The Tissue to plasma ratio (Oryctolagus cuniculus [7]) was 1.5, the Administered dose (Oryctolagus cuniculus [8]) was 9% and 1% and the Radioactivity level (Oryctolagus cuniculus [9]) was 21.1 µg/mL. It also gave an inhibition [10] of 74%, a Radioactivity level (Oryctolagus cuniculus [11]) of 4 µg/mL and a Radioactivity concentration (Oryctolagus cuniculus [12]) of 36.3 µg/g. The LD50 [13] was 1000 mg/kg, the Specific activity [14] was 37000 dpm and the Administered dose (Oryctolagus cuniculus [15]) was 24%. The Administered dose (Oryctolagus cuniculus [16]) was 10.8%, the Radioactivity (Oryctolagus cuniculus [17]) was 44.7% and the Administered dose (Oryctolagus cuniculus [18]) was 27.9%. It also gave a Plasma concentration (Oryctolagus cuniculus [19]) of 23.5 µg/g, an Administered dose (Oryctolagus cuniculus [20]) of 41.3% and a Radioactivity (Oryctolagus cuniculus [21]) of 48.7%. It also gave a Radioactivity level (Oryctolagus cuniculus [22]) of 4.1 µg/mL, a Radioactivity (Oryctolagus cuniculus [23]) of 26.5% and an Administered dose (Oryctolagus cuniculus [24]) of 0.8%. For the same molecule, the Administered dose (Oryctolagus cuniculus [25]) was 85.9%.
